# High-throughput results: PubChem BioAssay, Broad Institute
# MITF TRPM1 HTS: activators of MITF-driven TRPM1 promoter reporter, primary screen, cell-based, SK-MEL-5, luciferase, single point; SK-MEL-5 TRPM1-promoter luciferase, 24 h; % of positive control, neutral wells = 0; activation, % at 12.5 µM; hit rate 0.75% among 300,000; AID 588334, 2011;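 active = mean activation of at least 80% with every replicate also reaching 80%; inconclusive = mean reaches 80% but some replicate falls short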;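 also: 0% = neutral control wells and 100% = parthenolide positive control wells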
# ERAP1 HTS inh: human ERAP1 aminopeptidase inhibitors, primary screen, biochemical, single point, plate reader | AID 652197, 2013 | hit rate 0.15% among 340,000 | Endoplasmic reticulum aminopeptidase 1 (Homo sapiens), Q9NZ08 | recombinant ERAP1, Leu-AMC fluorescence, 60 min | inhibition, % at 10.7 µM;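 active = mean replicate inhibition of at least 30%, or all replicates individually reaching that 30% level; inactive = mean below 30% and not every replicate reaching it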;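 also: 0% = neutral control wells and 100% = L-leucinethiol positive control wells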
# Target sequence (Q9NZ08 whole entry, looked up): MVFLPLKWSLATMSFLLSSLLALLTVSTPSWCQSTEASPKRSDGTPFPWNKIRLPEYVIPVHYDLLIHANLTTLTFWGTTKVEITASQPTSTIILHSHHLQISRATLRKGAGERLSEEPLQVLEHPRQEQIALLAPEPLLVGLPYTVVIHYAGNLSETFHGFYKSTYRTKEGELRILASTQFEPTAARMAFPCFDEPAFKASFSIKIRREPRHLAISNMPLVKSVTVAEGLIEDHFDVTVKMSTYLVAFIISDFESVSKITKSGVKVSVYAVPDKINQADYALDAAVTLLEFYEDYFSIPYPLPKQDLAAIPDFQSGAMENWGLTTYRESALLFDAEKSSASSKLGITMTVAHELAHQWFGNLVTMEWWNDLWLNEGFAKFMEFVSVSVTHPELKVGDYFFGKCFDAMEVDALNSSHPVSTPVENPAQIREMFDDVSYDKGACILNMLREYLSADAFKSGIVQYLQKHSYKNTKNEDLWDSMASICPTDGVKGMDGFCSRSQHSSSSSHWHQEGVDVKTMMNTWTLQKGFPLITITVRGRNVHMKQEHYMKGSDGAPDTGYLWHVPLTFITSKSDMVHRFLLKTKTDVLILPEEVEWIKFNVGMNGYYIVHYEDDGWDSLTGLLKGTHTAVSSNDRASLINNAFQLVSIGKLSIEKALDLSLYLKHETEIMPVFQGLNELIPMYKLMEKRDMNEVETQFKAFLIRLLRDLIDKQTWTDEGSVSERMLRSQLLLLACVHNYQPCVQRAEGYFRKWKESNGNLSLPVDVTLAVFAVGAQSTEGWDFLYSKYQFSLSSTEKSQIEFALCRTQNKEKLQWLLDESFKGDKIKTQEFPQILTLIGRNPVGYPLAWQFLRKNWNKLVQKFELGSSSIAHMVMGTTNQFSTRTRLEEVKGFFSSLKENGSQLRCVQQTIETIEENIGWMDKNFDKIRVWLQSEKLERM
# esBAF inh: Bmi1 luciferase reporter increase in mESCs, primary screen, esBAF inhibitor project, mouse ES cells, Bmi1 luciferase knock-in, single point | 24 h; 100% = twice the neutral-well signal | reporter increase, % at 12.5 µM | hit rate 2% among 350,000 | AID 602393, 2012; in the data active = activation above about 40%; inconclusive = no clear call, values can overlap the other calls;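 also: 0% = median of the plate's neutral control wells and 100% = double that signal; a rise in the Bmi1 reporter signal indicates esBAF inhibition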
# Wnt act: Wnt/beta-catenin pathway activators, primary screen, cell-based, plate reader, single point | Wnt/beta-catenin reporter cell assay, activator | activation, % at 9.35 µM | hit rate 1.2% among 300,000 | AID 743398, 2014; in the data active = activation above about 30%, passing the limit was not always enough; inconclusive = no clear call, values can overlap the other calls;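 also: 0% = neutral control wells and 100% = positive control wells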
# Cneo AK release: Cryptococcus neoformans cell lysis inducers, primary screen, AK release luminescence, single concentration | C. neoformans lysis, adenylate kinase release luminescence, 4 h; normalised: neutral wells 0, clomiphene wells 100 | AID 651654, 2012 | hit rate 0.2% among 360,000 | lysis activity, % at 15 µM;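 active = mean lysis activity across replicates of at least 80%, whatever share of replicates individually reach that level; inactive = mean lysis activity below 80%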
#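 Material: C. neoformans cells | Amount: Yeast cell density of 5 × 10^6 cells/mL | Medium: Fresh YPD growth medium | Dosing: Single dose | Times: Static 4 h at 37 °C with compound, 1 h detection | Detection: AK luminescence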
# HIV Env fusion: inhibitors of HIV-1 Env-driven cell-cell fusion, primary screen, HeLa-JRFL effector, CEM21 target cells, luciferase; inhibition, % at 12.3 µM; hit rate 1.1% among 360,000; AID 651610, 2012;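 active = mean replicate inhibition score of at least 50 and every replicate individually at or above 50; inconclusive = only one of the two criteria met; inactive = mean below 50 and not all replicates reaching 50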;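 also: 0% = plate neutral controls and 100% = maraviroc near 300 nM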
# The depositor's hits bear a star; u = inconclusive; x = no result shown; [ ] = dose if it differs, or a comment. Only some compounds are listed: those with a hit (about 3.5% of all), similar ones and a draw of the others.
SMILES,MITF TRPM1 HTS,ERAP1 HTS inh,esBAF inh,Wnt act,Cneo AK release,HIV Env fusion
CC(=O)c1ccc(Nc2ccc(-c3ccccc3F)nn2)cc1,73,0,u,31*,-10,-126
COc1cc(O)sc1C=Nc1ccc(Cl)cc1,6,9,55*,15,1,-120
O=C(NCC[C@H]1CC[C@@H](NS(=O)(=O)c2ccccc2F)[C@H](CO)O1)c1ccc(F)cc1,x,0,-5,x,1,6[16.7 µM]
Cc1csc(NC(=O)Cc2c[nH]c3ccccc23)n1,93*,x,61*,x,x,x
CCCNC(=O)[C@@H]1[C@@H](CO)[C@@H]2Cn3c(cccc3=O)[C@@H]2N1C(=O)C1CC1,x,-5,x,x,x,x
CN1C(=O)c2cc(NS(=O)(=O)c3cccc(F)c3)ccc2OC[C@H]2O[C@@H](CC(=O)O)CC[C@@H]21,x,-6,-5,x,-2,x
C=CCSc1cc(C)nc2c(-c3ccccc3)cnn12,12,0,x,33*,x,-38
Cc1ccc(S(=O)(=O)N(C)C[C@H]2Oc3ccc(NS(=O)(=O)c4cn(C)cn4)cc3C(=O)N([C@@H](C)CO)C[C@@H]2C)cc1,x,x,2,x,x,0[16.7 µM]
C[C@@H]1CCCCO[C@@H](CN(C)S(=O)(=O)c2cn(C)cn2)[C@@H](C)CN([C@H](C)CO)C(=O)c2cc(NS(=O)(=O)c3cn(C)cn3)ccc2O1,x,1,-8,x,1,16[16.7 µM]
COc1ccc(C2(C)CC(C)(C)Nc3ccccc32)cc1 (stereo unspecified),x,-1,2,0,-1,6
Cc1ccc(S(=O)(=O)Nc2cccc3c2O[C@H](CN(C)C(=O)Nc2ccccc2)[C@H](C)CN([C@H](C)CO)C3=O)cc1,x,1,1,x,-4,-60[16.7 µM]
CNC(=S)Nc1ccc([N+](=O)[O-])cc1C,6,-2,-8,-1,3,-7
O=[N+]([O-])c1ccc(O)c(C=NN2CCCCC2)c1,x,0,x,-4,-2,x
Cc1ccc(C(=O)CCNc2ccc(Br)cc2)o1,29,x,27,5,10,-20
CCCCCCC(=O)N(O)C1CC(=O)N(c2ccc(Cl)cc2)C1=O (stereo unspecified),x,-1,x,52*,-2,7
C[C@H](CO)N1C[C@H](C)[C@H](CN(C)C(=O)Cc2ccccc2)OCc2ccccc2-c2c(n(C)c3ccccc23)C1=O,x,x,-2,x,x,58*[16.7 µM]
CO[C@H]1CC[C@H]2CCN(C)C(=O)[C@@H](C)N(C)C(=O)c3cc(C#N)ccc3OC[C@@H]1O2,x,0,-2,x,1,8[16.7 µM]
CCc1ccc(C(=O)COC(=O)c2cccnc2Cl)cc1,23,-1,0,44*,x,-11
C=CCOc1ccc2c(OC)c3ccoc3nc2c1OC,27,x,48*,35*,-3,-106
O=C(Nc1ccc(Cl)cc1[N+](=O)[O-])c1ccc2c(c1)OCCO2,69,-4,u,28,0,-331
CC(C)NC(=O)Nc1ccc2c(c1)C(=O)N(C)[C@H]1CC[C@H](CC(=O)Nc3ccccc3)O[C@@H]1CO2,x,-1,-3,x,0,4[16.7 µM]
O=C(Nc1nc(-c2ccc3c(c2)OCO3)cs1)C1CC1,93*,5,7,-1,-3,-66
COc1cc(/C=N/n2cnnc2)ccc1OCc1ccc(C)cc1,71,x,57*,x,x,x
CCS(=O)(=O)N1CCCCN2[C@@H](CO)[C@@H](c3ccc(-c4ccccc4F)cc3)[C@@H]2C1,x,3,-3,x,0,x
Cn1c(=O)c2c(O)c(Cc3ccccc3)c(=O)[nH]c2n(C)c1=O,9,3,53*,0,0,15
SMILES,MITF TRPM1 HTS,ERAP1 HTS inh,esBAF inh,Wnt act,Cneo AK release,HIV Env fusion
CC(C)C[C@H]1CNC(=S)N1C[C@H]1CCCN1C[C@H](Cc1ccc(O)cc1)N1C[C@H](Cc2ccccc2)N(CC2CCCCCC2)C1=S,x,x,-5,-2,2,94*
CCCNC(=O)C[C@H]1CC[C@H]2[C@H](COc3ccc(NC(=O)c4cccc(C(F)(F)F)c4)cc3C(=O)N2C)O1,x,3,7,x,-4,22[16.7 µM]
C[C@H](CO)N1C[C@H](C)[C@H](CN(C)C(=O)Nc2ccccc2)Oc2ncccc2C1=O,x,49*,-8,x,-2,5[16.7 µM]
CCNC(=O)C[C@H]1CC[C@@H]2[C@H](COc3ccc(NC(=O)Nc4cccc(C)c4)cc3C(=O)N2C)O1,x,2,6,x,1,4[16.7 µM]
Oc1ccc(Cc2ccccc2)c2cccnc12,x,-1,-32,-1,1,x
COc1cccc(C#Cc2cnc3c(c2)C(=O)N([C@@H](C)CO)C[C@@H](C)[C@@H](CN(C)C(C)=O)O3)c1,x,5,1,x,-1,7[16.7 µM]
CCC(C)C(=O)N1CCc2cc(-c3csc(N)n3)ccc21 (stereo unspecified),68,x,53*,x,-1,x
CO[C@@H]1CN(C)C(=O)c2cc(NC(C)=O)ccc2OC[C@@H](C)N(CCC(F)(F)F)C[C@@H]1C,x,-3,-4,x,-3,-9[16.7 µM]
Nc1ccc(O)c2c(=O)cc(-c3ccccc3Cl)oc12,109*,1,x,54*,0,-144
Cc1nc(NC(=O)c2cc3ccccc3o2)ccc1Br,63,-3,69*,14,-3,-30
CC(=O)C(/C=N/c1cc(-c2ccc(C)cc2)nn1-c1ccccc1)=C(\C)O,42,-1,x,38*,x,-90
C[C@H](CO)N1C[C@H](C)[C@H](CN(C)Cc2ccc(F)cc2)OCc2ccccc2-c2c(n(C)c3ccccc23)C1=O,x,3,x,x,x,x
O=C(/C=C/N1CCOCC1)c1ccc(-c2ccccc2)cc1,78,x,31,x,3,x
O=C(COC(=O)c1cccc(S(=O)(=O)N2CCOCC2)c1)Nc1nc(-c2ccccc2Cl)cs1,x,x,52*,x,x,-66
Cc1cccc(CSc2cn(CC(=O)N3CCOCC3)c3ccccc23)c1,7,-3,84*,17,-3,x
Cc1ccc2nc3sc(C(=O)N4CCOCC4)c(N)c3cc2c1,x,x,-77,9,-4,74*
COCC(=O)N1C[C@H]2[C@@H](c3ccccc31)[C@H](CO)N2Cc1ccccc1F,x,1,-5,x,-2,x
Cc1cccc(N=Nc2cnc(N)s2)c1,68,-6,x,35*,-4,-37
CC(C)Cc1cc(C(=O)Nc2ccc(F)cc2F)no1,70,4,79*,13,-1,-75
N#C[C@H]1[C@@H](c2ccc(-c3cccc(F)c3)cc2)[C@H](CO)N1C(=O)NC1CCCC1,x,-1,2,x,0,9[16.7 µM]
O=[N+]([O-])c1ccccc1OCCCn1cnc2ccccc21,104*,-2,65*,16,-7,-96
COc1ccc(NC(=O)Nc2ccc3c(c2)[C@H]2C[C@@H](CC(=O)NC4CCCCC4)O[C@@H](CO)[C@H]2O3)cc1,x,0,1,x,-23,17[16.7 µM]
O=C(C[C@@H]1CC[C@H](NC(=O)c2ccc3c(c2)OCO3)[C@@H](CO)O1)NCc1ccc(Cl)cc1,x,-2,1,x,-2,-9[16.7 µM]
